The record followed here is ChEMBL document CHEMBL1148344, “3-(2-aminoalkyl)-1-(2,6-difluorobenzyl)-5- (2-fluoro-3-methoxyphenyl)-6-methyl-uracils as orally bioavailable antagonists of the human gonadotropin releasing hormone receptor” (J Med Chem, 2004).

Molecules are shown by their SMILES.

For series [1], the target named is T1, Gonadotropin-releasing hormone receptor (Homo sapiens, UniProt P30968).
T1 sequence (P30968 whole entry): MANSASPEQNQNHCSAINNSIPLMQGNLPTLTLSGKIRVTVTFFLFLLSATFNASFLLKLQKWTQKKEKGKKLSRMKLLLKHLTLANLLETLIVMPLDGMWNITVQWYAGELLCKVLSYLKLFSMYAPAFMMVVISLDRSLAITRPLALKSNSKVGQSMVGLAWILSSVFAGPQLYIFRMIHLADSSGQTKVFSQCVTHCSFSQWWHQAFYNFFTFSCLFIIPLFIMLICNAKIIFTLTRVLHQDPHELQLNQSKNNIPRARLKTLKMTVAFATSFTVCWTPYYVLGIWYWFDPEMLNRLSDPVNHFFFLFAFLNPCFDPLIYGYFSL
Briefly: Binding affinity towards human gonadotropin releasing hormone receptor using des-Gly10[125I]Tyr5,D-Leu6,NMeLeu7,Pro9-NEt]GnRH as radioligand expressed in HEK293 cells. Format: cell-based. The essentials: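 Competitive displacement at cloned human GnRH receptor expressed in HEK293 cells, 96-well filtration format. Three to eight independent experiments.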

The nature of series [2]: Bioavailability in mouse. Particulars: in vivo. The class given is ADME, organism-based. The essentials: (§1)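 Mice dosed orally and intravenously at 10 mg/kg. Pharmacokinetic parameters derived from plasma exposure after each route.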
The nature of series [3]: Clearance in mouse. The class given is ADME, organism-based. The settings on record: in vivo. A digest of the protocol: as §1
A short description of series [4]: Volume of distribution in mouse. Particulars: in vivo. Format: ADME, organism-based. A digest of the protocol: as §1
The nature of series [5]: Half life in mouse. Format: ADME, organism-based. Particulars: in vivo. A digest of the protocol: as §1
In series [6] the target is T2, Gonadotropin-releasing hormone receptor (Rattus norvegicus, UniProt P30969).
T2 sequence (P30969 whole entry): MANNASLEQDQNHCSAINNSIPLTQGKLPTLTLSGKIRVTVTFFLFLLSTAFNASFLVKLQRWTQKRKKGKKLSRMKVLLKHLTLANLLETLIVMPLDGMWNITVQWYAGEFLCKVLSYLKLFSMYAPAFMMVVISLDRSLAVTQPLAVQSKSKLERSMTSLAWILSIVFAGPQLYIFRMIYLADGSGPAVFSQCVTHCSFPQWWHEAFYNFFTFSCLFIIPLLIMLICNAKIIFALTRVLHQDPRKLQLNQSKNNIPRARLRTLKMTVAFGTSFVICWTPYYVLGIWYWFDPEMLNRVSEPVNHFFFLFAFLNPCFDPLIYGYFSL
The series is described as follows: Tested for binding affinity towards rat gonadotropin releasing hormone receptor.

Series [7] in a line: Inhibitory concentration of compound against GnRH stimulated calcium flux in transfected cells. Format: functional, cell-based. A digest of the protocol:
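GnRH-stimulated Ca2+ flux measured in hGnRH receptor-transfected cells. Inhibition tested across a concentration series, with IC50 taken from the dose-response curve.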
A general note: Calcium assays in cells follow changes in intracellular calcium, usually with a dye or a luminescent sensor.

Take `COc1cccc(-c2c(C)n(Cc3c(F)cccc3F)c(=O)n(C[C@H](N)C3CCCC3)c2=O)c1F`: in series [1], the Ki (as a rule, a dissociation constant, usually derived from enzyme kinetics or from competition with a known ligand) turned out to be 0.01 µM. With `COc1cccc(-c2c(C)n(Cc3c(F)cccc3F)c(=O)n(C[C@@H](C3CCCCC3)N(C)C)c2=O)c1F`, the affinity in series [1], expressed as Ki, was 0.0041 µM.

For the compound `COc1cccc(-c2c(C)n(Cc3c(F)cccc3F)c(=O)n(C[C@H](N)Cc3ccccc3)c2=O)c1F`, the Ki in series [1] is 0.066 µM. Compound `COc1cccc(-c2c(C)n(Cc3c(F)cccc3F)c(=O)n(C[C@@H](C3CCCC3)N(C)C)c2=O)c1F` yielded a Ki in series [1] of 0.0006 µM. The same measure, in the same setting: the figure for `COc1cccc(-c2c(C)n(Cc3c(F)cccc3F)c(=O)n(C[C@H](Cc3ccccc3)N(C)C)c2=O)c1F` is 0.0079 µM.

The compound `COc1cccc(-c2c(C)n(Cc3c(F)cccc3F)c(=O)n(C[C@H](C)N)c2=O)c1F` returned a Ki in series [1] of more than 10 µM.

As to `COc1cccc(-c2c(C)n(Cc3c(F)cccc3F)c(=O)n(C[C@@H](CC(C)C)NC(C)C)c2=O)c1F`, the Ki in series [1] amounted to 0.012 µM.

`COc1cccc(-c2c(C)n(Cc3c(F)cccc3F)c(=O)n(CC(N)C3CCCCC3)c2=O)c1F` (single isomer, unassigned) came in with a Ki in series [1] of 0.046 µM.

`COc1cccc(-c2c(C)n(Cc3c(F)cccc3F)c(=O)n(C[C@H](N)C(C)C)c2=O)c1F` gave a Ki in series [1] of 0.051 µM. As for `COc1cccc(-c2c(C)n(Cc3c(F)cccc3F)c(=O)n(C[C@H](C3CCCC3)N(C)C)c2=O)c1F`, affinity in series [1] was put at a Ki of 0.0024 µM. In series [1], `COc1cccc(-c2c(C)n(Cc3c(F)cccc3F)c(=O)n(C[C@@H](N)CCc3ccccc3)c2=O)c1F` displayed a Ki of 0.965 µM.

`COc1cccc(-c2c(C)n(Cc3c(F)cccc3F)c(=O)n(C[C@H](NC(C)C)C3CCCCC3)c2=O)c1F` showed a Ki in series [1] of 0.023 µM. Still for that read-out and setting: the figure for `COc1cccc(-c2c(C)n(Cc3c(F)cccc3F)c(=O)n(C[C@H](NC(C)C)C3CCCC3)c2=O)c1F` is 0.012 µM.

In the case of `COc1cccc(-c2c(C)n(Cc3c(F)cccc3F)c(=O)n(C[C@H](C)NCc3ccccc3)c2=O)c1F`, in series [2], the bioavailability (in general, the share of a dose that reaches the circulation, judged against a reference dose that is usually intravenous) worked out at 3%. In addition, the inhibition constant (Ki) in series [1] amounted to 0.051 µM. In addition, the clearance (in general, a measure of how efficiently the substance is removed, as volume per time) in series [3] came to 4.88 L/h/kg. The Vd – broadly, the apparent volume that relates the amount in the body to the concentration in plasma or blood – in series [4] turned out to be 7.9 L/kg. The half-life – broadly, how long it takes for the measured level to halve – in series [5] was 66 min. Consider `CN[C@@H](Cc1ccccc1)Cn1c(=O)c(-c2cccc(OC)c2F)c(C)n(Cc2c(F)cccc2F)c1=O`, for which the bioavailability in series [2] is 42%. The inhibition constant (Ki) in series [6] worked out at 11 µM; in series [1], 0.0081 µM. Besides, in series [7], the IC50 (as a rule, the point on the concentration scale where inhibition reaches its midpoint) was 0.02 µM. Further, the clearance in series [3] amounted to 5.83 L/h/kg. This compound also registered a Vd in series [4] of 6.9 L/kg. Moreover, the half-life in series [5] was 48 min.

In series [1], `COc1cccc(-c2c(C)n(Cc3c(F)cccc3F)c(=O)n(C[C@H](N)CC(C)(C)C)c2=O)c1F` came in with a Ki of 0.071 µM. In turn, `COc1cccc(-c2c(C)n(Cc3c(F)cccc3F)c(=O)n(C[C@@H](C)N)c2=O)c1F` came in with a Ki in series [1] of 0.595 µM. For `COc1cccc(-c2c(C)n(Cc3c(F)cccc3F)c(=O)n(C[C@H](N)CC(C)C)c2=O)c1F`, the bioavailability in series [2] is 6%. For the same compound, the Ki in series [1] stood at 0.0064 µM. Besides, in series [3], the clearance came out at 3.94 L/h/kg. This compound showed a Vd in series [4] of 3.9 L/kg. The same compound showed a half-life in series [5] of 42 min. `COc1cccc(-c2c(C)n(Cc3c(F)cccc3F)c(=O)n(C[C@@H](N)C(C)C)c2=O)c1F` registered a Ki in series [1] of 0.973 µM. Still for that read-out and setting: the value for `COc1cccc(-c2c(C)n(Cc3c(F)cccc3F)c(=O)n(C[C@@H](N)C3CCCC3)c2=O)c1F` was 0.094 µM.

Compound `COc1cccc(-c2c(C)n(Cc3c(F)cccc3F)c(=O)n(C[C@@H](N)Cc3ccccc3)c2=O)c1F` yielded a bioavailability in series [2] of 11%. Moreover, affinity in series [1] was put at a Ki of 0.016 µM. This compound also returned a clearance in series [3] of 3.94 L/h/kg. This compound came in with a volume of distribution (Vd) in series [4] of 4.9 L/kg. The half-life in series [5] is 54 min. For the compound `CN[C@H](CC(C)C)Cn1c(=O)c(-c2cccc(OC)c2F)c(C)n(Cc2c(F)cccc2F)c1=O`, the Ki in series [1] was 0.0012 µM. The compound `COc1cccc(-c2c(C)n(Cc3c(F)cccc3F)c(=O)n(C[C@@H](N)CC(C)C)c2=O)c1F` showed an inhibitory constant (Ki) in series [1] of 0.039 µM. For the compound `COc1cccc(-c2c(C)n(Cc3c(F)cccc3F)c(=O)n(C[C@H](N)C3CCCCC3)c2=O)c1F`, the bioavailability in series [2] is 11%. Further, in series [7], the half-inhibitory concentration (IC50) was determined as 0.06 µM. In series [1], the Ki was 0.0065 µM. In series [3], this compound displayed a clearance of 3.92 L/h/kg. This compound showed a Vd in series [4] of 7.3 L/kg. Besides, the half-life in series [5] is 78 min.
